Published values of several laboratories.
Lines come from different studies, so protocols differ. pIC50: −log10 of the molar value.
Cell line: U-937
Read-out: cell growth or viability

CCOC(=O)CCC1=CC2C=CC=CC1C2C1CCCCC1=O (stereo not drawn)
pIC50 (flow cytometry): 7.29

CC(C)C[C@H](NC(=O)[C@H](Cc1ccccc1)NC(=O)c1cnccn1)B(O)O
pIC50 (ATP luminescence): 8.36

CCCCCCCCC1=CC2C=CC=CC1C2C1CCCCC1=O (stereo not drawn)
pIC50 (flow cytometry): 7.08

CC(C)[C@H](N)C(=O)N1CCC[C@H]1B(O)O
pIC50 (ATP luminescence; 48 h): < 4.22

CC(=O)OCCC1=CC2C=CC=CC1C2C1CCCCC1=O (stereo not drawn)
pIC50 (flow cytometry): 6.78

CC(=O)O[C@H]1C(=O)[C@@]2(C)[C@H]([C@H](OC(=O)c3ccccc3)[C@]3(O)C[C@H](OC(=O)[C@H](O)[C@@H](NC(=O)c4ccccc4)c4ccccc4)C(C)=C1C3(C)C)[C@]1(OC(C)=O)CO[C@@H]1C[C@@H]2O
pIC50 (72 h): 8.57

COc1cc(Nc2nccc(-c3cnn4nc(OC)ccc34)n2)cc(C(F)(F)F)c1
pIC50 (ATP luminescence): 6.68

CCC[C@H](Nc1nc(-c2ccc(NC(=O)NCC)c(OC)c2)ncc1C)c1cccnc1
pIC50 (fluorescence; 72 h): 7.48

N[C@@H](CC(=O)N1CCN(C(c2ccc(F)cc2)c2ccc(F)cc2)CC1)C(=O)N1Cc2ccccc2C1
pIC50 (ATP luminescence; 48 h): 4.56

COc1cc2nccc(Oc3ccc(NC(=O)C4(C(=O)Nc5ccc(F)cc5)CC4)cc3)c2cc1OC
pIC50 (trypan blue; 72 h): 5.52

COc1cc(-c2ncn(/C=C\C(=O)OC(C)C)n2)cc(C(F)(F)F)c1
pIC50 (72 h): 6.65

C#CCSc1nc(Sc2nnnn2-c2ccccc2)c2nnn(Cc3ccc(OC)cc3)c2n1
pIC50 (MTS; 6 days): 5.49

O=C1CCCCC1C1C2C=CC=CC1/C(=C/c1ccccc1)C2 (stereo not drawn)
pIC50 (flow cytometry): 7.11

CC[C@]1(O)C[C@H]2CN(CCc3c([nH]c4ccccc34)[C@@](C(=O)OC)(c3cc4c(cc3OC)N(C=O)[C@H]3[C@@](O)(C(=O)OC)[C@H](OC(C)=O)[C@]5(CC)C=CCN6CC[C@]43[C@@H]65)C2)C1
pIC50 (fluorescence; 72 h): 8.12

Nc1nc(Nc2ccc3c(c2)CC[C@@H](N2CCCC2)CC3)nn1-c1cc2c(nn1)-c1ccccc1CCC2
pIC50 (trypan blue; 72 h): 5.84
